Screening results: PubChem BioAssay, several laboratories
Most compounds without a hit are left out; they make up all but 2.2% or so of the library.
GRK2 aptamer HTS = inhibitors of human GRK2 displacing RNA aptamer. AID 488847. inhibition of aptamer binding, % at 10 µM. actives 0.59% (n = 330,000). P25098. bead flow cytometry, FAM-aptamer displacement from GRK2;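 active = inhibition of aptamer binding above 40%, roughly 3 SD of noise, on plates passing a quality check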;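 also: median bead fluorescence of bound FAM aptamer so fluorescent compounds give negative values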
DAGLB inhibitor = diacylglycerol lipase beta (human) inhibition; Q8NCG7; actives 0.059% (n = 340,000); HEK293T DAGLB membrane lysate, EnzChek fluorogenic substrate; inhibition, % at 5.17 µM; in the data active = inhibition above about 34%;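 also: 0% = enzyme with vehicle and 100% = wells lacking enzyme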
Target sequence (Q8NCG7 whole entry, looked up): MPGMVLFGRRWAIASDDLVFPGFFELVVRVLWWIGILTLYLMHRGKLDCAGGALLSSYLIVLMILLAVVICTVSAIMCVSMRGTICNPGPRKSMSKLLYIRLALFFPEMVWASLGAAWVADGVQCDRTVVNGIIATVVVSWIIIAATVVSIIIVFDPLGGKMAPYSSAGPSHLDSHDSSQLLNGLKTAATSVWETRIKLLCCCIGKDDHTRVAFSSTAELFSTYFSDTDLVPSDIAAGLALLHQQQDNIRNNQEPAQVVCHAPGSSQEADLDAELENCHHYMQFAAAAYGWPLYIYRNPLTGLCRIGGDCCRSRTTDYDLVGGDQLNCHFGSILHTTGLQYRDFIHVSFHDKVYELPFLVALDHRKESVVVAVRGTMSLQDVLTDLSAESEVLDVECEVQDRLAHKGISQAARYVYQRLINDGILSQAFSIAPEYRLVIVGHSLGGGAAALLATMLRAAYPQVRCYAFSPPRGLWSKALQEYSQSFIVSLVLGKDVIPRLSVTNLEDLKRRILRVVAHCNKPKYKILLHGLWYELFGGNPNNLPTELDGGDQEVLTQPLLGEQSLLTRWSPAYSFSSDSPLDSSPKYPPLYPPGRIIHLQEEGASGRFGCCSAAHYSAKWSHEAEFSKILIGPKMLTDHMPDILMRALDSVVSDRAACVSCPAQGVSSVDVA
HCV NS3 hel inh = blocks Hepatitis C virus NS3 helicase unwinding | NS3 helicase DNA unwinding, Cy5 molecular beacon fluorescence | inhibition, % at 10.9 µM | actives 0.56% (n = 290,000);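 active = inhibition above the mean of all tested compounds plus 3 SD, set per campaign, cut at about 35% in these data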;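 also: 0% = DMSO wells and 100% = thioflavine S control wells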
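System: HCV NS3 helicase fragment; control set: DMSO and thioflavine S; technique: Cy5 fluorescence at 0 and 60 min, beacon hairpin quenching; reagent: beacon DNA duplex substrate plus ATP; replicates: singlicate; schedule: 1 h reaction at 25 °C, ATP-initiated; medium: MOPS buffer pH 6.5 with MgCl2, DTT, Tween20, BSA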
HCV core dimer = HCV core protein dimerization inhibition; AID 1899; TR-FRET GST/Flag-core106 dimerization, 1536-well; inhibition, % at 5 µM; actives 0.33% (n = 300,000);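 active = inhibition above the mean of all tested compounds plus 3 SD, set per screening campaign, cut at about 45% in these data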
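Assay system – GST-tagged and Flag-tagged HCV core protein residues 1-106 · Quantity – core106 proteins, GST 13.5 nM and Flag 17 nM · Benchmarks – unlabelled core106 and no-GST-core106 wells · Read-out basis – percent inhibition of core106 dimerization signal · Detection – time-resolved FRET, ex 340 nm, em 617 and 671 nm · Schedule – 4 h at 22.5 °C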
GPR7 antagonist = blocks human GPR7 receptor signaling. actives 1.1% (n = 290,000). GPR7-expressing cells, fluorescence antagonist assay. P48145. inhibition, % at 4.4 µM; in the data active = inhibition above about 16%, passing the limit was not always enough;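 also: cells stimulated with the agonist NPW; 0% = agonist with vehicle and 100% = vehicle without agonist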
DNA FID counter = displaces DNA intercalator in HCV helicase counter-screen; DNA fluorescent intercalator displacement, fluorescence; actives 0.17% (n = 290,000); inhibition, % at 7.9 µM; in the data active = inhibition above about 37%;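 also: 0% = vehicle and 100% = reference compound; higher means more ethidium bromide displaced from hairpin DNA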
GRK2 inh confirm = human GRK2 inhibition confirmation, cherry pick 1. bead-bound GRK2, FAM-aptamer displacement, flow cytometry. shares compounds with GRK2 aptamer HTS. aptamer displacement, % at 10 µM. actives 4% (n = 2,000). AID 504451;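 active = aptamer displacement above 40%, near three times the noise of non-fluorescent compounds, on plates passing quality checks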;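 also: negative values mostly reflect intrinsic compound fluorescence rather than true enhancement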
FAM quench CP1 = counter-screen for GRK2 aptamer inhibitors: fluorescent aptamer quenchers | shares compounds with GRK2 aptamer HTS | 2,000 tested, under 10 active | fluorescence response (% of DMSO), % at 10 µM | Carboxyfluorescein RNA aptamer on beads, flow cytometry quenching; stronger effect = lower value;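 active = compounds that quench the bead-bound fluorescent RNA probe, cutting fluorescence to under half of the solvent control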;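 also: counterscreen run without GRK2 so only probe quenching by compound is measured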
GRK2 confirm 2 = human GRK2 inhibition confirmation, cherry pick 2 | shares compounds with GRK2 aptamer HTS | bead-bound GRK2, FAM-aptamer displacement, flow cytometry | inhibition of aptamer binding, % at 10 µM | 360 tested, under 10 active | AID 504782;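 active = inhibition of aptamer binding above 40%, about triple the noise seen with nonglowing compounds, on plates passing quality control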;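 also: negative values mostly come from compounds that fluoresce themselves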
FAM quench SP = counter-screen for GRK2 binding hits: quenchers of fluorescent RNA aptamer; shares compounds with GRK2 aptamer HTS; carboxyfluorescein RNA aptamer beads, flow cytometry quenching; stronger effect = lower value; fluorescence response vs DMSO, % at 10 µM; 360 tested, under 10 active; AID 588494;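 active = response vs DMSO under 50%, meaning signal dropped by over half, treated as fluorescence quencher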;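 also: labelled aptamer on streptavidin beads without GRK2 as a quench counter-screen; 100% = bead fluorescence of DMSO wells and lower means quenching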
* = called active by the depositor.

Screening O=C(/C=C/c1ccco1)Nc1ccccc1C(=O)O returned GRK2 aptamer HTS 71*, HCV NS3 hel inh 33, HCV core dimer 9, GPR7 antagonist -11, DNA FID counter -8, GRK2 inh confirm -4 and FAM quench CP1 101.
Screening CCOc1ccc2nc(NC(=O)C3CCCN(S(=O)(=O)c4cccc5nonc45)C3)sc2c1 (centres undefined) returned GRK2 aptamer HTS 3, DAGLB inhibitor 3, HCV NS3 hel inh -1, HCV core dimer 18, GPR7 antagonist -9 and DNA FID counter 1.
`COCCCN(C(=O)C1=COCCO1)c1c(N)n(Cc2ccccc2)c(=O)[nH]c1=O` gave DAGLB inhibitor -2.
For O=C/C=C/c1c(-c2ccccc2)cc2oc3ccccc3cc1-2 the results were GRK2 aptamer HTS 6, DAGLB inhibitor 5, HCV NS3 hel inh 15, HCV core dimer 10, GPR7 antagonist 14 and DNA FID counter -3.
`Cc1cc(C)n(-c2ccc(S(=O)(=O)N3CCOCC3)cc2[N+](=O)[O-])n1` gave GRK2 aptamer HTS 26, DAGLB inhibitor -2, HCV NS3 hel inh 6, HCV core dimer 0, GPR7 antagonist 1 and DNA FID counter 0.
For COc1cc2[nH]c(C(=O)Nc3ccc(F)cc3)cc2c(OC)c1OC the results were GRK2 aptamer HTS 0, DAGLB inhibitor 0, HCV NS3 hel inh -12, HCV core dimer -53, GPR7 antagonist 6 and DNA FID counter -23.
Screening COC1OC2COC(c3ccccc3)OC2C(NC(C)=O)C1OC(C)=O (centres undefined) returned DAGLB inhibitor -2.
`O=C(NNc1cccc(Cl)n1)Nc1ccc(F)cc1` gave GRK2 aptamer HTS 2, DAGLB inhibitor -2, HCV NS3 hel inh 3, HCV core dimer -2, GPR7 antagonist -12 and DNA FID counter 1.
Screening Cc1nn(CCCC(=O)NCc2ccc(F)cc2)c(C)c1[N+](=O)[O-] returned GRK2 aptamer HTS 0, DAGLB inhibitor 1, HCV NS3 hel inh 7, HCV core dimer -4, GPR7 antagonist -1 and DNA FID counter 1.
`CCN(CC)Cc1csc(C(N)=O)c1` gave GRK2 aptamer HTS 14, DAGLB inhibitor -1, HCV NS3 hel inh 5, HCV core dimer -9, GPR7 antagonist -5, DNA FID counter -3, GRK2 inh confirm -3 and FAM quench CP1 101.
COc1ccc(S(=O)(=O)N(C)C[C@H]2Oc3ccc(NC(=O)Nc4ccc5c(c4)OCO5)cc3C(=O)N([C@H](C)CO)C[C@@H]2C)cc1 was read as GRK2 aptamer HTS 1 and DAGLB inhibitor 2.
COc1cc(OC)c(OC)cc1/C=N/NC(=O)CSc1ccccc1F was read as GRK2 aptamer HTS 90*, DAGLB inhibitor -2, HCV NS3 hel inh -6, HCV core dimer 1, GPR7 antagonist -8, DNA FID counter -20, GRK2 inh confirm 4 and FAM quench CP1 95.
`CCOc1ccccc1C(C(=O)NC1CCCC1)N(C(=O)c1csnn1)C1CC1` (centres undefined) gave GRK2 aptamer HTS 0, DAGLB inhibitor 0, HCV NS3 hel inh -2, HCV core dimer 6, GPR7 antagonist -1 and DNA FID counter -31.
Screening Cc1cc(C)cc(Nc2c(F)c(F)c(F)c(F)c2C(=O)O)c1 returned GRK2 aptamer HTS 89*, HCV NS3 hel inh 28, HCV core dimer 1, GPR7 antagonist -7, DNA FID counter -12, GRK2 inh confirm -2 and FAM quench CP1 89.
For Cc1ccc(S(=O)(=O)CCC(=O)NC2CCCC2)cc1 the results were GRK2 aptamer HTS 0, DAGLB inhibitor 2, HCV NS3 hel inh 1, HCV core dimer 3, GPR7 antagonist -6, DNA FID counter -11, GRK2 confirm 2 0 and FAM quench SP 100.
For Cc1ccc(Cl)c(NC(=O)CSc2n[nH]c(=O)n2C2CC2)c1Cl the results were GRK2 aptamer HTS 0 and DAGLB inhibitor -2.
`COc1ccccc1C(=O)N/C(=C/c1ccc(Br)cc1)C(=O)N1CCOCC1` gave DAGLB inhibitor 0.
O=C(c1ccc2c(c1)OCO2)N1CCC2(CC1)Oc1ccc(Cl)cc1C(=O)C21CC(c2ccccc2)=NO1 (centres undefined) was read as GRK2 aptamer HTS 4, DAGLB inhibitor -2 and HCV core dimer 4.
Screening COc1ccc(-c2noc(N3CCC(C(=O)Nc4ccc(OC)c(OC)c4)CC3)n2)cc1 returned GRK2 aptamer HTS 83*, DAGLB inhibitor -2, HCV NS3 hel inh -7, HCV core dimer -1, GPR7 antagonist -11, DNA FID counter -34, GRK2 inh confirm 0 and FAM quench CP1 100.
`Cn1c(SCC(=O)Nc2cccnc2Cl)nc2ccccc21` gave GRK2 aptamer HTS 0 and DAGLB inhibitor 0.
For O=c1[nH]cnc2onc(-c3ccc(F)cc3)c12 the results were GRK2 aptamer HTS 12, DAGLB inhibitor -4, HCV NS3 hel inh 0, HCV core dimer 3, GPR7 antagonist -6, DNA FID counter -1, GRK2 inh confirm 1 and FAM quench CP1 95.
`COc1ccc(NC(C)=[N+](C)CCNS(=O)(=O)c2ccc(Cl)cc2)cc1` gave GRK2 aptamer HTS 8, DAGLB inhibitor 1, HCV NS3 hel inh -3, HCV core dimer -2, GPR7 antagonist -1 and DNA FID counter 13.
For Cc1ccccc1NC(=O)N1CCN(C/C=C/c2ccccc2)CC1 the results were GRK2 aptamer HTS 66*, DAGLB inhibitor 5, HCV NS3 hel inh -3, HCV core dimer 4, GPR7 antagonist -11, DNA FID counter -4, GRK2 inh confirm 3 and FAM quench CP1 99.
